Compound activity: PubChem, several laboratories
Compounds with a hit are over-represented: about 5.4% of the library has one in this group of screens.
PLAP activator: human PLAP activation | purified PLAP enzyme, luminescent substrate read-out; stronger effect = higher value | activation fold at 20 µM | 96,000 compounds, 1.2% hits; in the data active = activation fold above about 2
PostGolgi ctrl: inhibits growth of the yeast control strain; efflux-deficient yeast background strain, growth absorbance A615, 16 h; inhibition, % at 10 µM; 98,000 compounds, 5% hits
PostGolgi yeast: growth inhibition of a yeast mutant, post-Golgi transport screen. 98,000 compounds, 0.9% hits. inhibition, % at 10 µM. post-Golgi transport phenotypic cell assay. AID 739;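 also: yeast cells grown in 1536-well plates; yeast grown about 18 h at 30C before absorbance read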
Ecoli WT expand: growth inhibitors of E. coli BW25113 wild type | OD600 absorbance | 98,000 compounds, 0.15% hits | growth inhibition, % at 100 µM;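 active = growth inhibition above about 50% at one test dose, limit read from the data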;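 also: growth measured after 20 h incubation at 37 °C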
Ecoli tolC: E. coli tolC mutant growth inhibition | E. coli BW25113 tolC mutant growth, OD615 | growth inhibition, % at 10 µM (by protocol) | 65,000 compounds, 2.2% hits;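 active = growth inhibition at or above a cutoff equal to the mean over every tested compound plus 3 SD, cut at about 60% in these data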;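 also: growth measured after 20 h incubation at 37 °C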
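signal = optical density read at 615 nm | test system = E. coli ΔtolC::kan strain BW25113 | timing = 20 h compound exposure of bacteria at 37 °C | buffer or medium = LB medium plus 50 µg/mL kanamycin | compound dosing = 10 µM final, single dose | evaluation = % inhibition of E. coli growth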
HePTP inhibitor: human HePTP phosphatase inhibition | recombinant HePTP phosphatase activity, OD absorbance | AID 521 | 110,000 compounds, 0.64% hits | inhibition, % at 20 µM | P35236; in the data active = inhibition above about 50%;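 also: plate controls were vehicle for no effect and reference inhibitor for full effect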
Numbers without * were called inactive; . = no result shown. Rule as the data show it, unless noted: active = inhibition above about 30%; inactive = the rest.

SMILES	PLAP activator	PostGolgi ctrl	PostGolgi yeast	Ecoli WT expand	Ecoli tolC	HePTP inhibitor
COc1cc(OC)cc(C(=O)O/N=C(\c2ccncc2)c2ccc([N+](=O)[O-])cc2)c1	.	.	.	.	.	-6
Cc1ccc(OCC(=O)N/N=C\c2c(C)n(C)c3ccccc23)c([N+](=O)[O-])c1	1.2	54*	-1	-6	.	.
O=C1/C(=C\c2cccc(O)c2)SC(=S)N1c1cccc(C(F)(F)F)c1	.	.	.	.	.	5
COC(=O)C1=C(C)N=C2SCC(=O)N2C1c1ccccc1 (stereo not given)	.	.	.	.	.	0
CCc1ccc(S(=O)(=O)NCc2csc(-c3ccccc3)n2)s1	0.6	36*	15	-12	46	-1
O=C(Nc1ccc(Br)c(Cl)c1)c1ccccc1Cl	.	.	.	.	.	3
Cc1onc(-c2ccccc2)c1C(=O)Nc1sc2c(c1C(N)=O)CCC2	1.1	37*	-3	-4	16	6
CC(C)(C)OC(=O)N1CCC[C@H]1c1nnc(SCc2c(Cl)cccc2Cl)o1	1.7	14	-2	5	79*	-3
CCN(CC)c1ccc(-c2nn3c(-c4ccccc4OC)nnc3s2)cc1	1.4	43*	11	-11	40	3
O=C1C(Cl)=C(N2CCCCC2)C(=O)N1c1ccccc1Cl	1	22	-2	4	-7	9
Cc1cc2c(cc1C)CSC(c1c(O)ccc3ccccc13)SC2	1.2	100*	103*	-4	.	.
COC(=O)c1cccc(NC(=S)NCc2ccc(Cl)cc2)c1	0.8	45*	11	1	.	.
Cc1ccc(C)n1CCN1CCN(CC(=O)Nc2ccc(S(N)(=O)=O)cc2)CC1	1.3	37*	-2	7	4	-12
Cc1nn(Cc2ccccc2Cl)c(C)c1NC(=O)c1noc2c1CCCCC2	1.3	9	-8	-6	65*	-2
COc1ccccc1N1CCN(c2ncnc3c2oc2ccccc23)CC1	1.3	38*	6	-4	35	7
O=S(=O)(c1ccc(Cl)cc1)c1snnc1-c1ccccc1	0.6	34*	6	2	.	.
Cc1cc(C)nc(N/N=C\c2c[nH]c3ccccc23)n1	.	.	.	.	.	4
COc1ccc(/C=N/c2sc(C)c(C)c2C#N)cc1	.	.	.	.	.	8
COc1cccc(-c2nc(NC(C)C)c3ccccc3n2)c1O	1	75*	-5	-13	24	8
COc1cc2c(cc1C)/C(=N/OC(=O)c1ccc(OC)c(OC)c1)CCC2	.	.	.	.	.	0
O=C1NC(=O)N(c2cccc(F)c2)C(=O)/C1=C/c1ccc(I)o1	.	.	.	.	.	53*
O=c1ccsn1Cc1ccccc1	0.9	-2	0	100*	100*	8
COc1ccccc1Nc1nc(N)nc(CSc2ncccn2)n1	0.8	32*	-4	0	-7	1
CC(C)NC(=O)COC(=O)c1ccc(Cl)c(S(=O)(=O)N2CCCC2)c1	1	32*	-3	6	.	.
CCC(C(=O)N1CCc2ccccc2C1)n1nc(C)n2c(cc3occc32)c1=O (stereo not given)	1.5	30*	-4	-4	0	3
SMILES	PLAP activator	PostGolgi ctrl	PostGolgi yeast	Ecoli WT expand	Ecoli tolC	HePTP inhibitor
O=C(Nc1ccc(S(=O)(=O)N2CCCc3ccccc32)cc1)C1CCCO1 (stereo not given)	1.5	27	6	-11	68*	9
CCN(CC)c1nc2ccccc2nc1C(C#N)C(=O)NCCc1ccccc1 (stereo not given)	1	33*	2	-9	-7	4
COc1ccccc1C1/C(=C(/O)c2ccccc2)C(=O)C(=O)N1CC1CCCO1 (stereo not given)	.	.	.	.	.	30
Cc1cc(N=Cc2c(O)n(-c3ccc4c(c3)OCO4)c(=O)c3ccccc23)ccn1	1.3	30*	0	-1	-4	.
COc1cc(/C=C2/C(=O)NN(c3ccc(Cl)cc3)C2=O)ccc1O	.	.	.	.	.	9
CC(C)C(OC(=O)c1cc2occc2n1C)C(=O)NCc1ccc2c(c1)OCO2 (stereo not given)	0.9	48*	1	-13	1	7
Cc1cccc(-c2nc3cc(NC(=O)c4ccc(Br)o4)ccc3o2)c1	.	.	.	.	.	11
COc1ccc(/C=C2/SC(=O)NC2=O)cc1[N+](=O)[O-]	.	.	.	.	.	5
COc1ccccc1N1CCN(C(=O)c2cc(-c3ccc(C)cc3)on2)CC1	1.3	25	-2	-12	86*	6
Cc1cc2c(cc1C)CSC(c1ccc3ccccc3c1O)SC2	1.2	7	-13	-6	.	.
Cc1ccccc1C1=N/C(=C\c2ccc(Br)o2)C(=O)O1	.	.	.	.	.	60*
